{"data": "Published values collected from several papers", "target": "Ephrin type-B receptor 1 (EPHB1, Homo sapiens, UniProt P54762)", "Residues used in one study (P54762 18-984)": "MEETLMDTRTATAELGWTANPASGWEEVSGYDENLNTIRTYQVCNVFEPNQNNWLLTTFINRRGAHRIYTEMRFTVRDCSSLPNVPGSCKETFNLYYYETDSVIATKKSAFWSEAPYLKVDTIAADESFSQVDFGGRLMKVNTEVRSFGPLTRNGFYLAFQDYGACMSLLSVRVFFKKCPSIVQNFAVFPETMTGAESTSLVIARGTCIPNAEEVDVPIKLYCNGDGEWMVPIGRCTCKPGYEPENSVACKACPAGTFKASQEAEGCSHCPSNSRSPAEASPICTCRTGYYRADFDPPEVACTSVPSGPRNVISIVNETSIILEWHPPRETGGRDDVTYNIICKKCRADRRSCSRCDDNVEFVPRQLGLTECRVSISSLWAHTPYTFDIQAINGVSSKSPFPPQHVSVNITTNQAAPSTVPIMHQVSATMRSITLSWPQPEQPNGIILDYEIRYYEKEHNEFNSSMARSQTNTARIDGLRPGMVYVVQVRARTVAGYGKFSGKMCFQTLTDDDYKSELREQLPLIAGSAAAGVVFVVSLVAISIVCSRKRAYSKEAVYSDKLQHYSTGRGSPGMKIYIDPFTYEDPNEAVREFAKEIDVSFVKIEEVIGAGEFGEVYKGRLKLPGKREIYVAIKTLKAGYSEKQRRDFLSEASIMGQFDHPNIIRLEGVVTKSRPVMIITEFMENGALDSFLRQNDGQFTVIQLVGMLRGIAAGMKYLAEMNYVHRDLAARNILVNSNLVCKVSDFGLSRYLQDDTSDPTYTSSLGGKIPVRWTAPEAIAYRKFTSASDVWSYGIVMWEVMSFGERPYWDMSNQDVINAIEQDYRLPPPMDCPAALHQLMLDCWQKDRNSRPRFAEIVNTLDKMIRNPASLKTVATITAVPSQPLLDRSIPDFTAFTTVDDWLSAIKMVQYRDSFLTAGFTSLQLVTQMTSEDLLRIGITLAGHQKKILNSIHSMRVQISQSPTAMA", "note": "Protocols differ between the studies behind these lines."}
{"Structure (SMILES)": "O=C(NCCCN1CCOCC1)c1ccc(Nc2nccc(-c3cc4ccccc4s3)n2)cc1", "assay": "binding, competition with immobilised ligand", "conditions": "1 µM", "remaining binding [%]": 77}
{"Structure (SMILES)": "c1cncc(-c2cccc(Nc3nccc(NC4CCCCC4)n3)c2)c1", "assay": "binding, competition with immobilised ligand", "conditions": "10 µM", "remaining binding [%]": 81}
{"Structure (SMILES)": "CN(CCCC(F)(F)F)c1nccc(-c2cnn3ncccc23)n1", "assay": "binding", "conditions": "1 µM", "remaining binding [%]": 91}
{"Structure (SMILES)": "O=C(NCC1CCOCC1)c1n[nH]cc1NC(=O)c1c(F)cccc1F", "assay": "binding, competition with immobilised ligand", "conditions": "1 µM", "remaining binding [%]": 100}
{"Structure (SMILES)": "COc1cnc(Nc2cccc(S(N)(=O)=O)c2)nc1N1CCN(c2ccccc2)C(=O)C1", "assay": "binding, competition with immobilised ligand", "conditions": "1 µM", "remaining binding [%]": 100}
{"Structure (SMILES)": "c1cnn2ncc(-c3ccnc(N4CCC45COC5)n3)c2c1", "assay": "binding", "conditions": "1 µM", "remaining binding [%]": 100}
{"Structure (SMILES)": "CC(C)(O)c1cncc(-c2nc3ccc(F)cc3n2C2CC2)c1", "assay": "cell-free assay, competition with immobilised ligand", "conditions": "1 µM", "remaining binding [%]": 100}
{"Structure (SMILES)": "C[C@@H]1CCN(c2nccc(-c3cnn4ncccc34)n2)C1", "assay": "binding", "conditions": "1 µM", "remaining binding [%]": 97}
{"Structure (SMILES)": "Nc1cnc(N2CCc3cc(S(=O)(=O)Nc4c(F)cc(Cl)cc4F)cc(N4CCCC4=O)c32)nc1", "assay": "cell-free assay, competition with immobilised ligand", "conditions": "1 µM", "remaining binding [%]": 92}
{"Structure (SMILES)": "Nc1ncc2c(n1)-c1c([nH]c3ccc(C#CC4CC4)cc13)CCCC2", "assay": "binding, competition with immobilised ligand", "conditions": "1 µM", "remaining binding [%]": 92}
{"Structure (SMILES)": "CCN1CCN(Cc2ccc(C(=O)Nc3ccc(C)c(Oc4ccc5c(c4)CC(=O)N5)c3)cc2C(F)(F)F)CC1", "assay": "binding, competition with immobilised ligand", "conditions": "1 µM", "remaining binding [%]": 100}
{"Structure (SMILES)": "CN1CCN(c2cnc3c(C4CCN(C(=O)c5ccc(OC(F)(F)F)cc5N)CC4)ncnc3c2)CC1", "assay": "cell-free assay, competition with immobilised ligand", "conditions": "1 µM", "remaining binding [%]": 100}
{"Structure (SMILES)": "CN(C)c1nccc(-c2cnn3ncccc23)n1", "assay": "binding", "conditions": "1 µM", "remaining binding [%]": 100}
{"Structure (SMILES)": "N#CC1(c2ccccn2)CCN(Cc2cc(C(=O)N3CCCC3)c(=O)n3ccccc23)CC1", "assay": "cell-free assay, competition with immobilised ligand", "conditions": "1 µM", "remaining binding [%]": 91}
{"Structure (SMILES)": "O=C(c1ccc(Nc2ncc(Cl)c(-c3ccc(Cl)s3)n2)cc1)N1CCC(N2CCCC2)CC1", "assay": "binding, competition with immobilised ligand", "conditions": "1 µM", "remaining binding [%]": 30}
{"Structure (SMILES)": "C=CC(=O)N1CCC(C(=O)NCC(=O)N2CCN(c3nc(-c4cnc(N)nc4C(F)F)nc(N4CCOCC4)n3)CC2)CC1", "assay": "binding, competition with immobilised ligand", "conditions": "1 µM", "remaining binding [%]": 100}
{"Structure (SMILES)": "Cc1cnc(Nc2ccc(C(=O)N3CCC(N4CCCC4)CC3)cc2)nc1-c1cc2ccccc2s1", "assay": "binding, competition with immobilised ligand", "conditions": "1 µM", "remaining binding [%]": 4.4}
{"Structure (SMILES)": "CNCc1ccccc1-c1csc([C@H](C)Nc2nc(C)nc3cc(OC)c(OC)cc23)c1", "assay": "cell-free assay, competition with immobilised ligand", "conditions": "1 µM", "remaining binding [%]": 100}
{"Structure (SMILES)": "N[C@@H]1CCN(c2nccc(-c3cnn4ncccc34)n2)C1", "assay": "binding", "conditions": "1 µM", "remaining binding [%]": 96}
{"Structure (SMILES)": "c1ccc(N2CCN(Cc3nc4ccccc4[nH]3)CC2)nc1", "assay": "cell-free assay, competition with immobilised ligand", "conditions": "1 µM", "remaining binding [%]": 100}
{"Structure (SMILES)": "C[C@@H](c1ccc(-n2cnc3c(N)ncnc32)cc1)N1CCc2nn(C)c(Cc3ccccc3)c2C1=O", "assay": "binding, competition with immobilised ligand", "conditions": "0.1 µM", "remaining binding [%]": 70}
